Source: PubChem (several laboratories)
RAM inhibit: inhibitors of the yeast RAM network, primary screen, dse1pr::URA3 reporter, 5-FOA selection. hit rate 1.8% among 190,000. inhibition, % at 50 µM. AID 868, 2007. S. cerevisiae dse1pr::URA3 reporter, 5-FOA growth OD615, 2 d; analog-sensitive cbk1-as2 kinase mutant strain;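 active means inhibition above a set limit, 3 SD over mean compound inhibition, cut at about 8.4% in these data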;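 further: 0% = DMSO-only wells with no growth and 100% = 10 µM 1-NA-PP1 full growth; inhibition rescues growth on 5-FOA so higher OD means more RAM inhibition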
Yeast lifespan up: compounds extending yeast replicative lifespan, primary screen, S. cerevisiae, OD615; hit rate 0.68% among 130,000; AID 775, 2007; inhibition of the nicotinamide effect, % at 10 µM; S. cerevisiae growth with nicotinamide; deaD strain in restrictive glucose medium;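 active means inhibition above a set limit, placed 3 SD over the median of all compounds, cut at about 26% in these data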;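 further: 0% = nicotinamide-treated wells and 100% = cells grown without nicotinamide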
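Assay system: engineered S. cerevisiae DeaD replicative-lifespan strain, galactose-grown log-phase cells; Buffer or medium: CSMM-D glucose medium, restrictive; Probe or stimulus: nicotinamide 1.5 mM; Compound: single dose 10 µM compound, 0.25% DMSO; Schedule: 4 h preincubation then 48 h treatment at 30 °C; Technique: OD615 measurement.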
BB579 growth dn: growth inhibitors of yeast BB579 in restrictive medium, primary screen, yeast lifespan-shortening project, S. cerevisiae; OD615, 48 h; inhibition, % at 10 µM; hit rate 0.51% among 140,000;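 active means inhibition above a set limit, 3 SD over the mean compound inhibition, cut at about 44% in these data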
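System: Saccharomyces cerevisiae DeaD strain BB579, replicative lifespan model yeast. Buffer or medium: restrictive glucose-based CSMM-D medium. Doses: one dose, 10 µM compound with 0.25% DMSO. Timing: 4 h preincubation and 48 h exposure at 30 °C. Detection: turbidity as optical density at 615 nm. Benchmarks: amphotericin B 10 µg/mL, positive.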
Insulin prom inh: inhibitors of insulin promoter-driven GFP, primary screen, imaging, TRM-6 cells, eGFP reporter, cell count. AID 1273, 2008. hit rate 0.9% among 130,000. inhibition, % at 2 µM. reporter expression induced with tamoxifen;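 active means inhibition above the mean plus 3 SD, with well images judged a real hit on visual review, cut at about 60% in these data, passing the limit was not always enough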
Efa HMGR inh: inhibitors of E. faecalis class II HMGR, primary screen, biochemical, Enterococcus faecalis | purified E. faecalis HMGR, NADPH absorbance 340 nm kinetic | hit rate 0.41% among 190,000 | AID 1066, 2008 | HMG-CoA reductase (Enterococcus faecalis, mvaE) | inhibition, % at 10 µM;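 active means inhibition above a set limit, the median over all tested compounds plus 3 SD, cut at about 9.5% in these data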;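 further: enzyme runs in reverse so mevalonate oxidation gives rising NADPH absorbance; 0% = complete reaction with DMSO and 100% = background rate lacking mevalonate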
RAM efflux-def: 5-FOA growth of efflux-deficient control yeast, dose response, counter-screen for RAM network inhibitor project, S. cerevisiae, OD615; shares compounds with RAM inhibit; S. cerevisiae efflux-deficient reporter strain, 5-FOA growth OD615, 2 days; max inhibition, %; 1,200 tested, under 10 active; call rule not given here;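 further: plate controls were vehicle for no effect and reference inhibitor for full effect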
* hit, by the source's call; x = no result given. Compounds with a hit are over-represented: about 3.7% of the library has one in this group of screens.

SMILES | RAM inhibit | Yeast lifespan up | BB579 growth dn | Insulin prom inh | Efa HMGR inh | RAM efflux-def
O=C(COC(=O)CNS(=O)(=O)/C=C/c1ccccc1)Nc1cccc2ccccc12 | 0.7 | x | x | 40.0 | 0.9 | x
CCN(c1ccccc1)S(=O)(=O)c1ccc(NCC2COc3ccccc3O2)nc1 (stereo not given) | 12.6* | -10.8 | -49.8 | x | 0.5 | 2.9
COc1cccc(-c2csc3nnc(SCC(=O)NCc4cccs4)n23)c1 | 17.4* | 5.8 | -24.3 | x | -4.3 | 1.8
COc1ccc(NC(=O)CSc2nc3ccccc3c(=O)n2CCNC(C)=O)c(OC)c1 | 11.9* | 15.0 | -46.1 | x | -4.4 | 1.1
CCC(=O)Nc1nc(C)c(Oc2ccccc2)c(=O)[nH]1 | -0.5 | -7.4 | -27.9 | 18.2 | 1.3 | x
Cc1c(Cl)c(=O)n2c(=O)c(Cl)c(C)n12 | 1.1 | x | x | x | 1.0 | x
CCOC(=O)c1cnc(-c2ccccc2)nc1Oc1ccc(Cl)cc1 | 13.6* | 36.4 | -49.2 | -50.0 | -0.8 | 1.2
CC(=O)NCCn1c(SCc2cccc([N+](=O)[O-])c2)nc2ccccc2c1=O | 11.6* | x | x | -13.3 | -0.2 | 3.4
Cc1ccc(NC(=S)Nc2ccc(OC(F)F)c(Cl)c2)cc1Cl | 2.7 | -4.4 | -36.2 | x | -3.4 | x
COC(=O)CNC(=O)c1sc2ncn(CC(=O)Nc3ccc(C)c(Cl)c3)c(=O)c2c1C | 2.5 | x | x | 7.1 | 0.5 | x
CCCC[C@@H]1C[C@H]1[C@@H](NC(=O)c1ccccc1)c1ccccc1C(F)(F)F | 22.1* | 2.4 | -36.7 | 19.1 | -4.1 | 2.9
Cc1ccc(NC(=O)c2ccc(F)cc2)cc1S(=O)(=O)N1CCCCCC1 | 11.9* | x | x | x | -3.9 | 2.2
Cc1cccc(N2CCN(C(=O)N3CCCCC3)CC2)c1C | 0.1 | x | x | -57.1 | 4.0 | x
COc1cccc(-c2cc(C(=O)Nc3ccn(Cc4ccc(C)cc4)n3)no2)c1 | 17.2* | x | x | x | -3.2 | 2.5
Cc1ccc(CNC(=O)c2ccc(OCC3CCCO3)cc2)cc1 (stereo not given) | 0.8 | -5.2 | -3.0 | 19.2 | 0.5 | x
Cc1c(NC(=S)NC(=O)Cc2ccccc2)cccc1C(=O)O | 22.1* | 0.8 | -21.6 | -90.3 | -3.2 | 1.5
CCOC(=O)C1=C(CSc2nc(-c3ccccc3)ccc2C#N)OC(N)=C(C#N)C1c1ccc(OC)cc1 (stereo not given) | 18.7* | -11.8 | -36.9 | -83.7 | -0.3 | 4.0
CCOc1ccc2nc(SCCNS(=O)(=O)c3ccccc3)sc2c1 | 11.6* | 4.1 | -42.2 | 15.4 | 0.7 | 1.6
CCCCOc1ccc(C(=O)N/C(=C\c2cccc([N+](=O)[O-])c2)C(=O)OCc2ccco2)cc1 | 11.4* | 9.2 | -33.6 | x | 6.2 | 1.7
COc1ccc(-n2c(-c3ccc(Br)cc3)c[n+]3c2SC(C)C3)cc1 (stereo not given) | -0.5 | x | x | -33.3 | -1.3 | x
Cc1ccc(NC(=O)C(c2ccccc2)N(C)C)cc1Cl (stereo not given) | 0.9 | x | x | 50.0 | -4.7 | x
CC(C)C[C@@H](CN(C)N=O)N(C[C@H](Cc1ccccc1)N(CCc1ccccc1)N=O)N=O | 20.3* | x | x | x | -0.7 | 6.3
C=CCn1c(SCCC)nc2sc3c(c2c1=O)CCc1ccccc1-3 | 14.8* | 4.5 | -24.6 | -28.6 | 2.1 | 3.1
CCOC(=O)c1c(C)[nH]c(C(=O)C(C)Sc2ccc(Cl)cc2)c1C (stereo not given) | 12.2* | -17.1 | -69.2 | -38.9 | 6.1 | 2.9
OC(COCC(F)(F)C(F)(F)C(F)(F)C(F)F)Cn1c2ccc(Cl)cc2c2cc(Cl)ccc21 (stereo not given) | 17.9* | -0.6 | -32.7 | x | -1.4 | 2.4
SMILES | RAM inhibit | Yeast lifespan up | BB579 growth dn | Insulin prom inh | Efa HMGR inh | RAM efflux-def
O=C(CSc1nc2ccccc2s1)CSc1nc2ccccc2s1 | 14.1* | -10.8 | -42.9 | -94.3 | -4.8 | 4.1
CCN(CC)S(=O)(=O)c1ccc(C(=O)Nc2nnc(-c3ccco3)o2)cc1 | 6.9 | x | x | x | -1.6 | x
Cc1ccc(O)c(C(=O)/C=C/c2ccc3c(c2)OCCCO3)c1 | 12.2* | -1.3 | -26.4 | 20.6 | -4.9 | 4.4
COC(=O)C1=C(C)NC(C)=C(C(=O)OC)C1C(=O)OC(C)C(=O)c1ccccc1 (stereo not given) | 2.1 | x | x | x | 2.0 | x
COc1ccc(N2C(=O)CC(Sc3nc4c(cc3C#N)CCC4)C2=O)cc1 (stereo not given) | 6.8 | x | x | x | -1.2 | x
COc1ccc(N2CCN(C(=O)C3(C)CC3(Cl)Cl)CC2)cc1 (stereo not given) | 1.0 | 7.5 | -12.5 | -16.9 | 2.7 | x
CSc1nc2c(c(=O)[nH]1)C(c1cccc(Br)c1)CC(=O)N2 (stereo not given) | 1.3 | x | x | 9.1 | 6.4 | x
CC(Nc1ccc(Cl)cc1)c1cc(Cl)ccc1O (stereo not given) | -1.6 | x | 7.7 | 25.6 | -0.7 | x
COc1ccc(-c2ccc(-c3noc(C(C)C)n3)c(OC)n2)cc1 | 15.0* | -11.5 | -67.7 | x | -1.9 | 3.5
Cc1ccc(S(=O)(=O)c2nc(Nc3ccccc3)sc2Cl)cc1 | 13.1* | -7.3 | -29.4 | x | -8.8 | 2.2
Cc1ccccc1C(=O)NN1C(=O)CSC1=S | 0.5 | 13.9 | -15.7 | 27.6 | -3.5 | x
COc1ccc([C@@H]2[C@@H](C(=O)C(C)(C)C)N3N=Cc4ccccc4[C@@H]3C23C(=O)OC(C)(C)OC3=O)cc1OC | 0.2 | 22.9 | -2.9 | 66.7 | -5.2 | x
COc1ccccc1CNC(=O)C(NC(=O)c1ccccc1C)C(C)C (stereo not given) | 2.6 | x | x | -36.4 | -3.2 | x
CCCn1nnc(NC(=O)c2ccc(-c3cccc(Cl)c3)o2)n1 | -0.5 | -29.2 | -16.2 | -10.8 | 3.8 | x
CCOC(=O)c1cnn(-c2ccccc2)c1-n1cccc1C(=O)C(=O)Nc1ccccc1C(F)(F)F | 14.4* | -3.7 | -27.9 | 21.2 | -4.6 | 2.9
CC(C)OC(=O)CC(=O)CSc1nc(-c2ccc(F)cc2)cc(-c2ccccc2)c1C#N | 14.5* | 2.5 | -10.0 | x | -6.1 | 4.6
O=C(C1=C[C@H](C2CC2)C[C@H](OCc2ccc(CO)cc2)O1)N1CCOCC1 | 1.8 | x | x | x | -0.8 | x
CCc1ccc(NC(=O)Cn2c(SC)nc3ccccc32)cc1 | 20.6* | -2.0 | -13.1 | x | -5.5 | 2.9
COCCn1nnnc1C(c1cccs1)N1CCN2CCCC2C1 (stereo not given) | 0.1 | x | x | 15.4 | 3.5 | x
COc1ccc(N=C2S/C(=C\c3ccc(C)s3)C(=O)N2CC(C)C)cc1 | 14.7* | -5.1 | -33.6 | 7.3 | 3.1 | 3.6
CCOC(=O)c1c(-c2cccs2)csc1NC(=O)CNCCN1CCOCC1 | -1.1 | -6.1 | 22.5 | -25.7 | -0.8 | x
Brc1ccc(Cn2c(-c3ccc(Br)o3)nc3ccccc32)o1 | 13.1* | 2.1 | -48.7 | -135.7 | 0.9 | 3.3
CCCOc1ccc(-c2nn(-c3ccccc3)cc2/C=C2\SC(N)=NC2=O)cc1C | 12.6* | 6.6 | -25.7 | 25.9 | 0.7 | 9.1
